Assay results published in paper PMC9111184 (Current Research in Pharmacology and Drug Discovery, 2022).

How the values were obtained:
[1] = tested on: Caco-2 cell monolayers; format: cell-based, Human; conditions: relative to cholesterol alone, 24 h
Method in brief: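 Caco-2 seeded at 2–4 x 10^4 cells/cm2 on transwell inserts (0.4 μm pore) and grown 16 days into monolayers. TEER was read before and after; monolayers above […] were accepted. Test compound was added apically in DMEM together with 5 mM cholesterol, with plain DMEM basolateral. After 24 h at 37 °C, 5% CO2, both sides were sampled for RP-HPLC-DAD. Cholesterol permeation % = amount transported/initial apical amount.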

[2] = tested on: Caco-2 cells; experiment: FTIR analysis of treated cells; format: cell-based, Human; conditions: phenolic compounds 1 mM, 24 h
Method in brief: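 Cell suspension at ~1.2 × 10^6 cells/mL was seeded onto CaF2 windows and left overnight. Cells were then exposed 24 h to phenolic test compounds at 1 mM or another test compound at 100 μM; untreated cells served as control. FTIR spectra covered 900–3000 cm−1 at 4 cm−1 resolution, averaging 128 scans, and were normalized to Amide II. Spectra were Savitsky-Golay smoothed (eight points) and second-derivative processed; 4 replicates.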

[3] = Permeability; format: in vitro ADME; conditions: human, Caco-2
Method in brief: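 Monolayers were Caco-2 grown 16 days on 0.4 μm-pore transwell inserts after seeding at 2–4 x 10^4 cells/cm2, with TEER above 250 Ω/cm2 checked before and after. Test compound in DMEM containing 5 mM cholesterol went apically and DMEM basolaterally for 24 h, 37 °C, 5% CO2. Both compartments were quantified by RP-HPLC-DAD. Papp = (dQ/dt)/(A × C0), using basolateral appearance rate, membrane area and initial concentration.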

[4] = MTT cytotoxicity on Caco-2 cell line; format: cell-based; conditions: human, Caco-2 cells
Method in brief: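 MTT viability test: 2 × 10^4 cells per well, pre-incubated 48 h at 37 °C, 5% CO2. Test compound in FBS-free DMEM was added at 0.025–1 mg/mL (phenolic acids) or 0.1–1 mM (other compound) for 24 h, then MTT reagent. Absorbance was read at 595 nm minus 630 nm, and viability expressed as % of untreated control; eight replicates per concentration.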

| Papp at 24 h [3] [×10⁻⁶ cm/s] | Structure (SMILES) | Decrease in cholesterol permeability [1] [%] | Change of bands at 965, 1081 and 1240 cm−1 (DNA bands) relative to control ([2]; Ezetimibe 100 μM) | Change of β-sheets band area at ∼1637 and 1683 cm−1 vs untreated cells ([2]; Ezetimibe 100 μM) | Change of band at 1081 cm−1 relative to control [2] | IC50 at 24 h [4] [µM] | Change of random coil structures at 1650 cm−1 vs untreated cells ([2]; Ezetimibe 100 μM) |
| --- | --- | --- | --- | --- | --- | --- | --- |
| – | O=C(O)/C=C/c1cccc(O)c1 [m-CA, m-coumaric acid] | 77.70 | decrease | didn't show any changes | – | – | – |
| 1.38 | O=C(/C=C/c1ccc(O)c(O)c1)O[C@@H]1C[C@](O)(C(=O)O)C[C@@H](O)[C@H]1O [ChA, chlorogenic acid] | 80.29 | decrease | – | increase | – | – |
| 2.94 | O=C1[C@H](CC[C@H](O)c2ccc(F)cc2)[C@@H](c2ccc(O)cc2)N1c1ccc(F)cc1 [EZ, ezetimibe, reference compound] | 96.60 | – | – | – | 228 | – |
| 1.68 | O=C(/C=C/c1ccc(O)c(O)c1)O[C@H](Cc1ccc(O)c(O)c1)C(=O)O [RA, rosmarinic acid] | 85.65 | decrease | increase | – | – | increase |
